Test results reported in ChEMBL document CHEMBL4480414, “Design and total synthesis of (-)-codonopsinine, (-)-codonopsine and codonopsinine analogues by O-(2-oxopyrrolidin-5-yl)trichloroacetimidate as amidoalkylating agent with improved antimicrobial activity via solid lipid nanoparticle formulations” (Bioorg Med Chem, 2019).
In brackets after ≈: the same amount, converted by molar mass. Activity calls are given as the source filed them. No cut-off for these calls is given here.

Legend:
Candida albicans [1] = experiment: Antimicrobial activity against Candida albicans ATCC 10231 measured after 18 hrs using solid lipid nanoparticle formulation by broth microdilution method; assay type: functional; conditions: ATCC 10231, 18 h
Summary of the method: (§1)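 Broth microdilution in 96-well plates. Compound stock 10 mg/ml in DMSO, two-fold serial dilutions from final 1024 to 0.5 µg/ml in water plus double-strength nutrient broth. Inoculum from direct colony suspension in saline adjusted to 0.5 McFarland, final 5 × 10⁵ CFU per well, used within 15 min. Positive and negative control rows.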

Candida albicans [2] = experiment: Antimicrobial activity against Candida albicans ATCC 10231 at 380 ug by Kirby-Bauer disk diffusion test; assay type: functional, organism-based
Summary of the method: (§2)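 Modified Kirby-Bauer disc diffusion on Muller-Hinton agar. Inhibition-zone diameter, disc diameter included, measured with a ruler from under the plate and recorded in mm.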

Escherichia coli [3] = experiment: Antimicrobial activity against Escherichia coli ATCC 25922 measured after 18 hrs by broth microdilution method; assay type: functional; conditions: ATCC 25922, 18 h; summary of the method: as §1
[4] = Dissolution of the compound in phosphate buffer at pH 6.8 measured over 12 hrs using solid lipid nanoparticle formulation by dialysis bag diffusion method; assay type: physicochemical; conditions: artificial membrane, pH 6.8, 12 h
Summary of the method: (§3)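 SLNs made by hot emulsification-ultrasonication with Compritol as lipid and 3% Pluronic F68 aqueous phase. Homogenized at 10,000 rpm and 75 °C for 15 min, then probe-sonicated 10 min.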

Klebsiella pneumoniae [5] = experiment: Antimicrobial activity against Klebsiella pneumoniae ATCC 700603 measured after 18 hrs by broth microdilution method; assay type: functional; conditions: Klebsiella pneumoniae, 700603, 18 h; summary of the method: as §1
Proteus mirabilis [6] = experiment: Antimicrobial activity against Proteus mirabilis ATCC 14153 measured after 18 hrs by broth microdilution method; assay type: functional; conditions: ATCC 14153, 18 h; summary of the method: as §1
Staphylococcus aureus [7] = experiment: Antimicrobial activity against Staphylococcus aureus ATCC 29213 measured after 18 hrs by broth microdilution method; assay type: functional; conditions: ATCC 29213, 18 h; summary of the method: as §1
Proteus mirabilis [8] = experiment: Antimicrobial activity against Proteus mirabilis ATCC 14153 measured after 18 hrs using solid lipid nanoparticle formulation by broth microdilution method; assay type: functional; conditions: ATCC 14153, 18 h; summary of the method: as §1
Acinetobacter baumannii [9] = experiment: Antimicrobial activity against clinical isolate of Acinetobacter baumannii measured after 18 hrs by broth microdilution method; assay type: functional; summary of the method: as §1
[10] = Permeability of the compound in simulated dialysis membrane at pH 6.8 measured within 6 hrs by Franz diffusion cell-based spectrophotometric method; assay type: ADME, cell membranes; conditions: artificial membrane, pH 6.8, 6 h
Summary of the method: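 Franz cell with dialysis membrane. 1 ml of SLN formula or compound suspension in the donor chamber; receptor holds phosphate buffer pH 6.8 at 37 °C, magnetically stirred. Receptor sampled with replacement over 6 h; concentration by UV absorbance against a calibration curve.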

Staphylococcus aureus [11] = experiment: Antimicrobial activity against Staphylococcus aureus ATCC 29213 measured after 18 hrs using solid lipid nanoparticle formulation by broth microdilution method; assay type: functional; conditions: ATCC 29213, 18 h; summary of the method: as §1
Acinetobacter baumannii [12] = experiment: Antimicrobial activity against clinical isolate of Acinetobacter baumannii measured after 18 hrs using solid lipid nanoparticle formulation by broth microdilution method; assay type: functional; summary of the method: as §1
Klebsiella pneumoniae [13] = experiment: Antimicrobial activity against Klebsiella pneumoniae ATCC 700603 measured after 18 hrs using solid lipid nanoparticle formulation by broth microdilution method; assay type: functional; conditions: Klebsiella pneumoniae, 700603, 18 h; summary of the method: as §1
Candida albicans [14] = experiment: Antimicrobial activity against Candida albicans ATCC 10231 measured after 18 hrs by broth microdilution method; assay type: functional; conditions: ATCC 10231, 18 h; summary of the method: as §1
Staphylococcus aureus [15] = experiment: Antimicrobial activity against Staphylococcus aureus ATCC 29213 assessed as diameter of inhibition zone at 380 ug by Kirby-Bauer disk diffusion test; assay type: functional; conditions: for zone of inhibition at 380 µg/disc: read-out: DIZ; summary of the method: as §2
Pseudomonas aeruginosa [16] = experiment: Antimicrobial activity against Pseudomonas aeruginosa ATCC 27853 measured after 18 hrs using solid lipid nanoparticle formulation by broth microdilution method; assay type: functional; conditions: ATCC 27853, 18 h; summary of the method: as §1
[17] = Dissolution of the compound in phosphate buffer at pH 6.8 measured within 2 hrs by dialysis bag diffusion method; assay type: physicochemical; conditions: artificial membrane, pH 6.8, 2 h
Summary of the method: (§4)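 Formula or compound suspension (3 ml) in 12 kDa MWCO dialysis bags, in 500 ml enzyme-free phosphate buffer pH 6.8, 37 °C, 50 rpm. 5 ml samples taken with replacement over 12 h. Cumulative % release determined by UV absorbance against a calibration curve.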

[18] = Permeability of the compound in simulated dialysis membrane at pH 6.8 measured within 6 hrs using solid lipid nanoparticle formulation by Franz diffusion cell-based spectrophotometric method; assay type: ADME, cell membranes; conditions: artificial membrane, pH 6.8, 6 h; summary of the method: as §3
Pseudomonas aeruginosa [19] = experiment: Antimicrobial activity against Pseudomonas aeruginosa ATCC 27853 measured after 18 hrs by broth microdilution method; assay type: functional; conditions: ATCC 27853, 18 h; summary of the method: as §1
Escherichia coli [20] = experiment: Antimicrobial activity against Escherichia coli ATCC 25922 measured after 18 hrs using solid lipid nanoparticle formulation by broth microdilution method; assay type: functional; conditions: ATCC 25922, 18 h; summary of the method: as §1
Klebsiella pneumoniae [21] = experiment: Antimicrobial activity against Klebsiella pneumoniae ATCC 700603 assessed as diameter of inhibition zone at 380 ug by Kirby-Bauer disk diffusion test; assay type: functional; conditions: read-out: DIZ; summary of the method: as §2
Acinetobacter baumannii [22] = experiment: Antimicrobial activity against clinical isolate of Acinetobacter baumannii assessed as diameter of inhibition zone at 380 ug by Kirby-Bauer disk diffusion test; assay type: functional; conditions: read-out: DIZ; summary of the method: as §2
Escherichia coli [23] = experiment: Antimicrobial activity against Escherichia coli ATCC 25922 assessed as diameter of inhibition zone at 380 ug by Kirby-Bauer disk diffusion test; assay type: functional; conditions: read-out: DIZ; summary of the method: as §2
Pseudomonas aeruginosa [24] = experiment: Antimicrobial activity against Pseudomonas aeruginosa ATCC 27853 assessed as diameter of inhibition zone at 380 ug by Kirby-Bauer disk diffusion test; assay type: functional; conditions: read-out: DIZ; summary of the method: as §2
Proteus mirabilis [25] = experiment: Antimicrobial activity against Proteus mirabilis ATCC 14153 assessed as diameter of inhibition zone at 380 ug by Kirby-Bauer disk diffusion test; assay type: functional; conditions: read-out: DIZ; summary of the method: as §2
[26] = Dissolution of the compound in phosphate buffer at pH 6.8 measured after 2 hrs by dialysis bag diffusion method; assay type: physicochemical; conditions: artificial membrane, pH 6.8, 2 h; summary of the method: as §4

Row | Structure (SMILES) | MIC (Candida albicans [1]) [µg/mL] | MIC (Escherichia coli [3]) [µg/mL] | Activity [4] [%] | MIC (Klebsiella pneumoniae [5]) [µg/mL] | MIC (Proteus mirabilis [6]) [µg/mL] | MIC (Staphylococcus aureus [7]) [µg/mL] | MIC (Proteus mirabilis [8]) [µg/mL] | MIC (Acinetobacter baumannii [9]) [µg/mL] | permeability [10] [%] | MIC (Staphylococcus aureus [11]) [µg/mL] | MIC (Acinetobacter baumannii [12]) [µg/mL] | MIC (Klebsiella pneumoniae [13]) [µg/mL] | MIC (Candida albicans [14]) [µg/mL] | MIC (Pseudomonas aeruginosa [16]) [µg/mL] | Activity [17] [%] | permeability [18] [%] | MIC (Pseudomonas aeruginosa [19]) [µg/mL] | MIC (Escherichia coli [20]) [µg/mL] | Activity (Candida albicans [2]) | growth inhibition (GI) (Staphylococcus aureus [15]) | further results
1 | Cc1ccc([C@@H]2[C@@H](O)[C@H](O)[C@@H](C)N2C)cc1 | > 1020 | 128 (≈ 578 µM) | 90.1 | 1020 (≈ 4630 µM) | 1020 (≈ 4630 µM) | > 1020 | 512 (≈ 2310 µM) | 256 (≈ 1160 µM) | 56.3 | 1020 (≈ 4630 µM) | 64 (≈ 289 µM) | 512 (≈ 2310 µM) | > 1020 | 1020 (≈ 4630 µM) | 100 | 100 | 1020 (≈ 4630 µM) | 512 (≈ 2310 µM) | inactive | – | –
2 | COc1ccc([C@@H]2[C@@H](O)[C@H](O)[C@@H](C)N2C)c(F)c1 | > 1020 | 4 (≈ 15.7 µM) | 90.2 | > 1020 | > 1020 | ≤ 0.5 | > 1020 | 512 (≈ 2010 µM) | 59.1 | ≤ 0.5 | 512 (≈ 2010 µM) | 1020 (≈ 4010 µM) | > 1020 | > 1020 | 96.7 | 100 | > 1020 | 16 (≈ 62.7 µM) | inactive | – | zone of inhibition at 380 µg/disc (Staphylococcus aureus [15]): 30 mm
3 | COc1cc([C@@H]2[C@@H](O)[C@H](O)[C@@H](C)N2C)c(F)c(C)c1OC | > 1020 | 64 (≈ 214 µM) | 92.2 | 512 (≈ 1710 µM) | 1020 (≈ 3420 µM) | 4 (≈ 13.4 µM) | 128 (≈ 428 µM) | 512 (≈ 1710 µM) | 72.9 | 4 (≈ 13.4 µM) | 256 (≈ 855 µM) | > 1020 | > 1020 | > 1020 | – | 100 | 1020 (≈ 3420 µM) | 16 (≈ 53.5 µM) | inactive | Active | Activity [26]: 78.2%
4 | COc1ccc([C@@H]2[C@@H](O)[C@H](O)[C@@H](C)N2C)cc1OC | > 1020 | 64 (≈ 239 µM) | 93.2 | > 1020 | > 1020 | 32 (≈ 120 µM) | > 1020 | > 1020 | 67.2 | 32 (≈ 120 µM) | > 1020 | > 1020 | > 1020 | > 1020 | 87.8 | 100 | > 1020 | 256 (≈ 958 µM) | inactive | Active | –

Second part, led by results:

Row | MIC (Candida albicans [1]) [µg/mL] | MIC (Escherichia coli [3]) [µg/mL] | Activity [4] [%] | MIC (Klebsiella pneumoniae [5]) [µg/mL] | MIC (Proteus mirabilis [6]) [µg/mL] | MIC (Staphylococcus aureus [7]) [µg/mL] | MIC (Proteus mirabilis [8]) [µg/mL] | MIC (Acinetobacter baumannii [9]) [µg/mL] | permeability [10] [%] | MIC (Staphylococcus aureus [11]) [µg/mL] | MIC (Acinetobacter baumannii [12]) [µg/mL] | MIC (Klebsiella pneumoniae [13]) [µg/mL] | MIC (Candida albicans [14]) [µg/mL] | MIC (Pseudomonas aeruginosa [16]) [µg/mL] | Activity [17] [%] | permeability [18] [%] | MIC (Pseudomonas aeruginosa [19]) [µg/mL] | MIC (Escherichia coli [20]) [µg/mL] | Structure (SMILES) | Activity (Candida albicans [2]) | growth inhibition (GI) (Staphylococcus aureus [15]) | further results
5 | > 1020 | 128 (≈ 539 µM) | 93.3 | > 1020 | 128 (≈ 539 µM) | ≤ 0.5 | 64 (≈ 270 µM) | > 1020 | 60.7 | ≤ 0.5 | 256 (≈ 1080 µM) | 1020 (≈ 4320 µM) | > 1020 | > 1020 | 95.2 | 100 | 1020 (≈ 4320 µM) | 64 (≈ 270 µM) | COc1ccc([C@@H]2[C@@H](O)[C@H](O)[C@@H](C)N2C)cc1 | inactive | – | zone of inhibition at 380 µg/disc (Staphylococcus aureus [15]): 32 mm
6 | > 1020 | 8 (≈ 31.8 µM) | 92.1 | 256 (≈ 1020 µM) | 16 (≈ 63.7 µM) | 2 (≈ 7.96 µM) | 8 (≈ 31.8 µM) | > 1020 | 62.7 | 2 (≈ 7.96 µM) | > 1020 | 512 (≈ 2040 µM) | > 1020 | > 1020 | 91.8 | 100 | > 1020 | 8 (≈ 31.8 µM) | COCc1ccc([C@@H]2[C@@H](O)[C@H](O)[C@@H](C)N2C)cc1 | inactive | Active | –
7 | > 1020 | 16 (≈ 77.2 µM) | 91.2 | 1020 (≈ 4940 µM) | 4 (≈ 19.3 µM) | 1020 (≈ 4940 µM) | 2 (≈ 9.65 µM) | 128 (≈ 618 µM) | 49.8 | 1020 (≈ 4940 µM) | 16 (≈ 77.2 µM) | > 1020 | > 1020 | 512 (≈ 2470 µM) | 100 | 100 | 1020 (≈ 4940 µM) | 16 (≈ 77.2 µM) | C[C@@H]1[C@@H](O)[C@H](O)[C@@H](c2ccccc2)N1C | inactive | – | zone of inhibition at 380 µg/disc (Klebsiella pneumoniae [21]): 22 mm; zone of inhibition at 380 µg/disc (Acinetobacter baumannii [22]): 32 mm; zone of inhibition at 380 µg/disc (Escherichia coli [23]): 40 mm; zone of inhibition at 380 µg/disc (Pseudomonas aeruginosa [24]): 18 mm; zone of inhibition at 380 µg/disc (Proteus mirabilis [25]): 34 mm
